In BindingDB's records for doi:10.1016/j.bmcl.2007.12.018 (Novartis Institute For Biomedical Research, 2008):

molecular target: RAC-alpha serine/threonine-protein kinase (Homo sapiens, UniProt P31749); assay: Inhibition of phosphorylation of T308-PKB in human U87MG cells by ELISA
How it was run: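 Cell capture ELISA for phospho-T308 PKB in U87MG cells; IC50 determined.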

Sequence of RAC-alpha serine/threonine-protein kinase (P31749 whole entry): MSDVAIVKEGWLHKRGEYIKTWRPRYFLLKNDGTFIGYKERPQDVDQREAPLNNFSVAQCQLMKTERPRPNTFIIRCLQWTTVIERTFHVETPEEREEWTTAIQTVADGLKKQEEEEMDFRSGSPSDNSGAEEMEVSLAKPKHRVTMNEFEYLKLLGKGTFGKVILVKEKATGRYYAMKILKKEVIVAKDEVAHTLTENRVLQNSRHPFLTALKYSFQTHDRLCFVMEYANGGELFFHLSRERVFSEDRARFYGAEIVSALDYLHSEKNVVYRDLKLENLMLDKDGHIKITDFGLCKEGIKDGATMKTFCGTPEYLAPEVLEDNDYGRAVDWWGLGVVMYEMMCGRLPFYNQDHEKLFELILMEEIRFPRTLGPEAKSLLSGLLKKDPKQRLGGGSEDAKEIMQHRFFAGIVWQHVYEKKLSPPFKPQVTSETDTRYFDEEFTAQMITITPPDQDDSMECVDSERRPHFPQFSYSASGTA

IC50	Structure (SMILES)
33 nM	Cn1c(=O)n(-c2ccc(C(C)(C)C#N)cc2)c2c3cc(C#Cc4cccnc4)ccc3ncc21
45 nM	Cc1nc2cnc3ccc(C#Cc4cccnc4)cc3c2n1-c1ccc(C(C)C#N)cc1 (centres undefined)
77 nM	Cc1nc2cnc3ccc(C#Cc4cccnc4)cc3c2n1-c1ccc(CC#N)cc1
138 nM	CCc1nc2cnc3ccc(C#Cc4cccnc4)cc3c2n1-c1ccc(CC#N)cc1
